Test results published in ChEMBL document CHEMBL2311487, “Total synthesis of bicyclic depsipeptides spiruchostatins C and D and investigation of their histone deacetylase inhibitory and antiproliferative activities” (Eur J Med Chem, 2013).
Blank lines part the entries; values can stand above or below the compound they belong to.

What was measured:
Histone deacetylase = experiment: Inhibition of class 1 HDAC (unknown origin); assay type: protein assay, Homo sapiens
[1] = Selectivity index, ratio of IC50 for mouse HDAC6 to IC50 for human HDAC1
How it was run: (§1)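 FLAG-tagged HDAC1 or HDAC6 was expressed in cells grown 24 h in DMEM, then lysed in Tris/NaCl/EDTA/NP40 buffer. The enzyme was immunoprecipitated with anti-FLAG M2 and eluted with FLAG peptide. It was incubated with Ac-KGLGK(Ac)-MCA (2 mM stock) and 100 μM DTT at 37 °C for 30 min, then trypsin at 37 °C for 15 min. AMC fluorescence was read. IC50 is the mean±SD of ≥3 curves. The ratios are computed from these IC50s.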

[2] = biological target: Histone deacetylase 1 (Homo sapiens) (UniProt Q13547); experiment: Ratio of FK228 IC50 to compound IC50 for human HDAC1 using Ac-KGLGK(Ac)-MCA as substrate after 30 mins by fluorescence assay; how it was run: as §1
[3] = biological target: Protein deacetylase HDAC6 (Mus musculus, UniProt Q9Z2V5); experiment: Inhibition of mouse HDAC6 using Ac-KGLGK(Ac)-MCA as substrate after 30 mins by fluorescence assay
PC-3 = experiment: Growth inhibition of human PC3 cells by sulforhodamine B colorimetric method; assay type: functional
How it was run: (§2)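 Tested in a human cancer cell line panel. Five concentrations were used per compound, spanning either 10^-10–10^-6 M or 10^-8–10^-4 M. Growth was read by sulforhodamine B colorimetry.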

DU-145 = experiment: Growth inhibition of human DU145 cells by sulforhodamine B colorimetric method; assay type: functional; how it was run: as §2
MKN-45 = experiment: Growth inhibition of human MKN45 cells by sulforhodamine B colorimetric method; assay type: functional; how it was run: as §2
MKN-74 = experiment: Growth inhibition of human MKN74 cells by sulforhodamine B colorimetric method; assay type: functional; how it was run: as §2
MKN-28 = experiment: Growth inhibition of human MKN28 cells by sulforhodamine B colorimetric method; assay type: functional; how it was run: as §2
MKN-7 = experiment: Growth inhibition of human MKN7 cells by sulforhodamine B colorimetric method; assay type: functional; how it was run: as §2
St-4 = experiment: Growth inhibition of human St-4 cells by sulforhodamine B colorimetric method; assay type: functional; how it was run: as §2
[4] = Growth inhibition of human MKN1 cells by sulforhodamine B colorimetric method; assay type: functional; conditions: MKN-1; how it was run: as §2
[5] = Growth inhibition of human RXF631L cells by sulforhodamine B colorimetric method; assay type: functional; conditions: RXF 631; how it was run: as §2
ACHN = experiment: Growth inhibition of human ACHN cells by sulforhodamine B colorimetric method; assay type: functional; how it was run: as §2
SK-OV-3 = experiment: Growth inhibition of human SKOV3 cells by sulforhodamine B colorimetric method; assay type: functional; how it was run: as §2
OVCAR-5 = experiment: Growth inhibition of human OVCAR5 cells by sulforhodamine B colorimetric method; assay type: functional; how it was run: as §2
OVCAR-8 = experiment: Growth inhibition of human OVCAR8 cells by sulforhodamine B colorimetric method; assay type: functional; how it was run: as §2
OVCAR-4 = experiment: Growth inhibition of human OVCAR4 cells by sulforhodamine B colorimetric method; assay type: functional; how it was run: as §2
LOX IMVI = experiment: Growth inhibition of human LOXIMVI cells by sulforhodamine B colorimetric method; assay type: functional; how it was run: as §2
OVCAR-3 = experiment: Growth inhibition of human OVCAR3 cells by sulforhodamine B colorimetric method; assay type: functional; how it was run: as §2
DMS-273 = experiment: Growth inhibition of human DMS273 cells by sulforhodamine B colorimetric method; assay type: functional; how it was run: as §2
DMS-114 = experiment: Growth inhibition of human DMS114 cells by sulforhodamine B colorimetric method; assay type: functional; how it was run: as §2
NCI-H460 = experiment: Growth inhibition of human NCI-H460 cells by sulforhodamine B colorimetric method; assay type: functional; how it was run: as §2
A549 = experiment: Growth inhibition of human A549 cells by sulforhodamine B colorimetric method; assay type: functional; how it was run: as §2
NCI-H522 = experiment: Growth inhibition of human NCI-H522 cells by sulforhodamine B colorimetric method; assay type: functional; how it was run: as §2
NCI-H23 = experiment: Growth inhibition of human NCI-H23 cells by sulforhodamine B colorimetric method; assay type: functional; how it was run: as §2
NCI-H226 = experiment: Growth inhibition of human NCI-H226 cells by sulforhodamine B colorimetric method; assay type: functional; how it was run: as §2
HCT-116 = experiment: Growth inhibition of human HCT116 cells by sulforhodamine B colorimetric method; assay type: functional; how it was run: as §2
HT-29 = experiment: Growth inhibition of human HT-29 cells by sulforhodamine B colorimetric method; assay type: functional; how it was run: as §2
HCT-15 = experiment: Growth inhibition of human HCT15 cells by sulforhodamine B colorimetric method; assay type: functional; how it was run: as §2
[6] = Growth inhibition of human HCC2998 cells by sulforhodamine B colorimetric method; assay type: functional; conditions: HCC 2998; how it was run: as §2
KM12 = experiment: Growth inhibition of human KM12 cells by sulforhodamine B colorimetric method; assay type: functional; how it was run: as §2
SNB-78 = experiment: Growth inhibition of human SNB78 cells by sulforhodamine B colorimetric method; assay type: functional; how it was run: as §2
SNB-75 = experiment: Growth inhibition of human SNB75 cells by sulforhodamine B colorimetric method; assay type: functional; how it was run: as §2
SF-539 = experiment: Growth inhibition of human SF539 cells by sulforhodamine B colorimetric method; assay type: functional; how it was run: as §2
SF-295 = experiment: Growth inhibition of human SF295 cells by sulforhodamine B colorimetric method; assay type: functional; how it was run: as §2
U-251 = experiment: Growth inhibition of human U251 cells by sulforhodamine B colorimetric method; assay type: functional; how it was run: as §2
SF-268 = experiment: Growth inhibition of human SF268 cells by sulforhodamine B colorimetric method; assay type: functional; how it was run: as §2
MDA-MB-231 = experiment: Growth inhibition of human MDA-MB-231 cells by sulforhodamine B colorimetric method; assay type: functional; how it was run: as §2
MCF7 = experiment: Growth inhibition of human MCF7 cells by sulforhodamine B colorimetric method; assay type: functional; how it was run: as §2
[7] = Growth inhibition of human HBC5 cells by sulforhodamine B colorimetric method; assay type: functional; how it was run: as §2
[8] = Growth inhibition of human BSY1 cells by sulforhodamine B colorimetric method; assay type: functional; conditions: BSY-1; how it was run: as §2
[9] = Growth inhibition of human HBC4 cells by sulforhodamine B colorimetric method; assay type: functional; how it was run: as §2

Histone deacetylase 1 (Homo sapiens), sequence (Q13547 whole entry): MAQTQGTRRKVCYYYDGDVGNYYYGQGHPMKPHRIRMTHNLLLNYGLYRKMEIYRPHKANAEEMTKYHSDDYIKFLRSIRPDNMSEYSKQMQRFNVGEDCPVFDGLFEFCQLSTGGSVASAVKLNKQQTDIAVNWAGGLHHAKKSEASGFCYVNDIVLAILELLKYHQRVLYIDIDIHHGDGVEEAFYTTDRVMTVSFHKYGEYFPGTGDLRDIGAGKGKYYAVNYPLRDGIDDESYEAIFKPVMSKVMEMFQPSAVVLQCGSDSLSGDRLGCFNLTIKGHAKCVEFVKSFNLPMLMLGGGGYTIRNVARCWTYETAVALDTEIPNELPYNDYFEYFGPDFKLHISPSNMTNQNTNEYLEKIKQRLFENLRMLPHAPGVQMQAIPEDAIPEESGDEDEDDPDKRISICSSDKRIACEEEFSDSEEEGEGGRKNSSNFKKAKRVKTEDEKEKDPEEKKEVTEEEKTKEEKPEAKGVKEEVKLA
Protein deacetylase HDAC6, sequence (Q9Z2V5 whole entry): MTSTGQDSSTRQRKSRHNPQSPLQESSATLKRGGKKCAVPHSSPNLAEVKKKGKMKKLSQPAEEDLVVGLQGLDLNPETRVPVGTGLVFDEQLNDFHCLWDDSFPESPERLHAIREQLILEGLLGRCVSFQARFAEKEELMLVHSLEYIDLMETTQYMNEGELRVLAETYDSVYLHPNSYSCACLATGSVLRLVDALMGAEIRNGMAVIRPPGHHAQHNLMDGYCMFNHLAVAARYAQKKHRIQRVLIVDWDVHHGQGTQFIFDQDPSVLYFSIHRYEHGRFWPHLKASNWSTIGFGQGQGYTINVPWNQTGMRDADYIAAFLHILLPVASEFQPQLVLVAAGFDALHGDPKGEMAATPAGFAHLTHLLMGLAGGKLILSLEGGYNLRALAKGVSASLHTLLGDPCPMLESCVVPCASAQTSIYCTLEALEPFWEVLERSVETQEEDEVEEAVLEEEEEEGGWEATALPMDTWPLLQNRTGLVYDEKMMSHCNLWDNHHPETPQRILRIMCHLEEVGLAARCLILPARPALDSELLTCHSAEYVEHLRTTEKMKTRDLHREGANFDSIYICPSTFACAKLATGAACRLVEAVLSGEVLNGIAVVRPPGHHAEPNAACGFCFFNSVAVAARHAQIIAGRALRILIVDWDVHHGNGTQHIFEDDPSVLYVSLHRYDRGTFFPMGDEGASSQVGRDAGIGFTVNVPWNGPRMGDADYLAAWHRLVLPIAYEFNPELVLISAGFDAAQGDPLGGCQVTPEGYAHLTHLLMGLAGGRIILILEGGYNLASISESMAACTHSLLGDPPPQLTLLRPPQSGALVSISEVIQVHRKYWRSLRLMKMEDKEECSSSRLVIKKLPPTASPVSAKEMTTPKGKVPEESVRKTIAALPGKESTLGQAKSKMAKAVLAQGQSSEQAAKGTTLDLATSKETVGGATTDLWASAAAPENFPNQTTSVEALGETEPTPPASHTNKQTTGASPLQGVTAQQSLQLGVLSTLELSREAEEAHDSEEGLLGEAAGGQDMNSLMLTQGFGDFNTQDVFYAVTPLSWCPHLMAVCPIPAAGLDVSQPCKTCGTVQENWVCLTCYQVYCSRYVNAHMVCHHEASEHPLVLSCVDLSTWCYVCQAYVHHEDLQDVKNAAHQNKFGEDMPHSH

IC50 (Histone deacetylase): 2.2 nM
SMILES: CCC(C)[C@H]1NC(=O)[C@H]2CSSCC/C=C/[C@H](CC(=O)N[C@H](C)C(=O)N2)OC(=O)C[C@@H]1O (stereo partly drawn) [spiruchostatin B]

Ratio IC50 [1]: 320 | Ratio IC50 [2]: 3 | IC50 [3]: 240 nM | GI50 (PC-3): 8.7 nM | GI50 (DU-145): 4 nM | GI50 (MKN-45): 9.6 nM | GI50 (MKN-74): 2.9 nM | GI50 (MKN-28): 9.5 nM | GI50 (MKN-7): 5.8 nM | GI50 (ACHN): 21 nM | GI50 (SK-OV-3): 2.3 nM | GI50 (OVCAR-5): 1.2 nM | GI50 (OVCAR-8): 2.7 nM | GI50 (OVCAR-4): 4.7 nM | GI50 (OVCAR-3): 2.2 nM | GI50 (NCI-H460): 2.8 nM | GI50 (A549): 0.97 nM | GI50 (NCI-H522): 0.39 nM | GI50 (NCI-H23): 2.5 nM | GI50 (NCI-H226): 4 nM | GI50 (HCT-116): 1.3 nM | GI50 (HT-29): 2.2 nM | GI50 (HCT-15): 210 nM | GI50 (U-251): 2.7 nM | GI50 (MDA-MB-231): 1.7 nM | GI50 (MCF7): 2.9 nM
SMILES: CC(C)[C@H]1NC(=O)[C@H]2CSSCC/C=C/[C@H](CC(=O)N[C@H](C(C)C)C(=O)N2)OC(=O)C[C@@H]1O [spiruchostatin D]
GI50 (St-4): 16 nM | GI50 [4]: 2 nM | GI50 [5]: 5.9 nM | GI50 (LOX IMVI): 1.8 nM | GI50 (DMS-273): 5.1 nM | GI50 (DMS-114): 3.6 nM | GI50 [6]: 1.5 nM | GI50 (KM12): 2.6 nM | GI50 (SNB-78): 41 nM | GI50 (SNB-75): 1.9 nM | GI50 (SF-539): 0.58 nM | GI50 (SF-295): 5.1 nM | GI50 (SF-268): 3.5 nM | GI50 [7]: 18 nM | GI50 [8]: 5.2 nM | GI50 [9]: 4.1 nM
